Results as given in PMC3428429 (Biochimica et biophysica acta, 2012).

Legend:
[1] = Two step assay, step one: terbium/DPA leakage from vesicles
[2] = Two step assay, step two: dithionite quenching of NBD lipids; settings: 1 μM peptide, at least 8 h
[3] = Incremental leakage assay
[4] = Serial dilution leakage assay; settings: independent of total P:L (0.05 to 0.001)
In short: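 Terbium-loaded LUVs (100 nm extruded; 50 mM TbCl₃, 100 mM sodium citrate, 10 mM TES pH 7.2 inside), external Tb removed by gel filtration. Outside buffer is 300 mM NaCl, 10 mM TES pH 7.2 with 50 μM DPA. Test compound runs 0.078–1.25 μM at six fixed total P:L ratios in 96-well plates. Triton X-100 wells with matched lipid give 100% leakage. Repeated with BSA to block well adsorption.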

Row | Substance | terbium leakage ([1]; P:L=0.02 (1:50), only in PG-containing vesicles, 1 μM peptide, at least 8 h) | access to the vesicle interior at equilibrium ([2]; P:L = 0.005 (1:200)) | access to NBD lipids at equilibrium ([2]; P:L=0.02 (1:50), only in PG-containing vesicles) | lowest P:L ratio with measurable pore-forming activity ([1]; 1:10000 or 10 peptides per vesicle, supplemental Figure S1) | leakage in multiple lipid additions, PEG-lipid vesicles ([3]; vesicles containing 5 mol % PEG2000-headgroup conjugated lipids, supplemental Figure S5A) | lipid exchange between vesicles along with peptide ([3]; vesicles doped with fluorescent lipids, supplemental Figure S5B) | peptide concentration at which all leakage curves reach 100% leakage [4] [nM]
1 | ALWKTMLKKLGTMALHAGKAALGAAADTISQGTQ [dermaseptin S1] | high leakage | no access to the vesicle interior at equilibrium | high access to NBD lipids |  |  |  | 
2 | Ac-UPUAUAQUVUGLUPVUUQQF-OH [alamethicin] |  |  |  | ≤ 0.0001 | near complete leakage in multiple lipid additions | no lipid exchange between vesicles | ≤ 500
